Series [1] concerns Mus musculus. Kind of series: Anticonvulsant activity in ip dosed albino CD-1 mouse assessed as protection from maximal electroshock-induced seizures measured at time of peak effect. As to conditions: CD-1, ip. It is filed as functional. Put shortly: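 Male CD-1 mice (20-25 g) dosed ip in aqueous solution (1.0 mL/100 g). At time of peak rotarod activity, MES given by corneal electrodes (50-mA ac, 0.2 s). End point: abolition of hindlimb-extensor component.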
For orientation: The maximal electroshock test induces tonic seizures with an electrical stimulus.

The test system of series [2] is Mus musculus. Kind of series: Toxicity in albino CD-1 mouse assessed as sedation at >/= 2.68 mmol/kg, ip. It is filed as organism-based. The conditions noted are these: in vivo.
Series [3] relates to Mus musculus. Kind of series: Toxicity in albino CD-1 mouse assessed as mortality at >/= 2.68 mmol/kg, ip. It is filed as organism-based. The conditions noted are these: in vivo.
Series [4] concerns Mus musculus. Kind of series: Anti-parkinsonian activity in ip dosed albino CD-1 mouse assessed as inhibition of oxotremorine-induced diarrhea at 0.25 to 1 time TD50 administered 30 mins prior challenge. It is filed as functional, organism-based. In a few lines: (§1)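 Male CD-1 mice (20-25 g), groups of five, given test compound ip (aqueous, 1.0 mL/100 g) or saline 30 min before oxotremorine 1 mg/kg ip. Tremor intensity scored 0 absent, 1 mild, 2 moderate, 3 severe, summed over five animals; diarrhea and salivation also observed.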

The subject of series [5] is Mus musculus. Kind of series: Toxicity in albino CD-1 mouse assessed as loss of righting reflex at >/= 2.68 mmol/kg, ip. It is filed as organism-based. As to conditions: in vivo.
The test system of series [6] is Mus musculus. Kind of series: Neurotoxicity in ip dosed albino CD-1 mouse assessed as time to peak central activity by rotarod test. It is filed as toxicity, organism-based. The conditions noted are these: in vivo. Put shortly:
(§2)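 Male CD-1 mice (20-25 g), groups of 6-12, given ip doses in aqueous solution (1.0 mL/100 g). Neurotoxicity = failure to stay 1 min on a rod turning at 6 rpm. Time of peak central activity found. TD50 and 95% limits by Litchfield-Wilcoxon from at least three points in the 10-90% range.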
On the technique in general: The rotarod test checks motor coordination on a turning rod.

For series [7], the system named is Mus musculus. Kind of series: Anti-parkinsonian activity in ip dosed albino CD-1 mouse assessed as inhibition of oxotremorine-induced tremor at 0.25 to 1 time TD50 administered 30 mins prior challenge. It is filed as functional, organism-based. Put shortly:
as §1

Series [8] relates to Mus musculus. Kind of series: Toxicity in albino CD-1 mouse assessed as clonic-like seizure activity at >/= 2.68 mmol/kg, ip. It is filed as organism-based. The conditions noted are these: in vivo.
Series [9] deals with Mus musculus. Kind of series: Anti-parkinsonian activity in ip dosed albino CD-1 mouse assessed as inhibition of oxotremorine-induced tremor administered 30 mins prior challenge. It is filed as functional, organism-based. In a few lines:
as §1

The test system of series [10] is Mus musculus. Kind of series: Anticonvulsant activity in ip dosed albino CD-1 mouse assessed as threshold ratio for pentylenetetrazole-induced clonic seizures at 0.5 time TD50 measured at time of peak effect relative to saline-treated control. It is filed as functional. In a few lines: (§3)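 Male CD-1 mice (20-25 g) given saline or 0.5 TD50 test compound ip. At time of peak activity, pentylenetetrazole (0.5%) infused iv at 0.51 mL/min until minimal (clonic) or maximal (tonic-clonic) seizure. Threshold ratio = mean mg/kg pentylenetetrazole in treated mice ÷ mg/kg in saline mice, with 95% confidence intervals.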

Series [11] in a line: Protective index, ratio of TD50 for neurotoxicity to ED50 for anticonvulsant activity in ip dosed albino CD-1 mouse. It is filed as toxicity, organism-based. The conditions noted are these: in vivo, read-out: Ratio TD50/ED50. Put shortly:
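Groups of 6-12 male CD-1 mice dosed ip across a range giving at least three points at 10-90% MES protection or rotarod neurotoxicity. ED50 and TD50 by Litchfield-Wilcoxon; PI = TD50/ED50, not calculated when protection is below 50%.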

The test system of series [12] is Mus musculus. Kind of series: Anti-parkinsonian activity in ip dosed albino CD-1 mouse assessed as inhibition of oxotremorine-induced salivation at 0.25 to 1 time TD50 administered 30 mins prior challenge. It is filed as functional, organism-based. Put shortly:
as §1

A short description of series [13]: Neurotoxicity in ip dosed albino CD-1 mouse by rotarod test. It is filed as toxicity, organism-based. As to conditions: in vivo. Put shortly: as §2
Series [14] concerns Mus musculus. Kind of series: Anticonvulsant activity in ip dosed albino CD-1 mouse assessed as threshold ratio for pentylenetetrazole-induced tonic-clonic seizures at 0.5 time TD50 measured at time of peak effect relative to saline-treated control. It is filed as functional. In a few lines: as §3
The subject of series [15] is Mus musculus. Kind of series: Toxicity in albino CD-1 mouse assessed as behavioral effect at 2.81 mmol/kg, ip. It is filed as organism-based. As to conditions: in vivo.
The test system of series [16] is Mus musculus. Kind of series: Toxicity in albino CD-1 mouse assessed as occasional clonic seizure-like movements at >/= 6.1 mmol/kg, ip. It is filed as organism-based. As to conditions: in vivo.
Series [17] relates to Mus musculus. Kind of series: Toxicity in albino CD-1 mouse assessed as loss of righting reflex at >/= 6.1 mmol/kg, ip. It is filed as organism-based. The conditions noted are these: in vivo.
Series [18] concerns Mus musculus. Kind of series: Toxicity in albino CD-1 mouse assessed as increased excitability to touch at >/= 6.1 mmol/kg, ip. It is filed as organism-based. As to conditions: in vivo.
In series [19] the test system is Mus musculus. Kind of series: Toxicity in albino CD-1 mouse assessed as twitching at >/= 6.1 mmol/kg, ip. As to conditions: in vivo. It is filed as organism-based.
Series [20] can be described thus: Antagonist activity at acetylcholine receptor (unknown origin). Details: species or system Homo sapiens.

Calls of active or inactive are those of the source.

By ED50 is commonly meant the dose at which the effect has come halfway, by size or by number of responders. As a reminder, the TD50 is the dose at which the toxic effect under study appears in half of the subjects. Turning to `CC1(C)Oc2ccc(N3C(=O)C[C@@H](N)C3=O)cc2O1.Cl`, the ED50 in the series with Mus musculus [1] came to 570 µmol/kg. Besides, the Activity entry with Mus musculus [2] is “Toxic”; in the series with Mus musculus [3], “Toxic”; in the series with Mus musculus [5], “Toxic”; in the series on Mus musculus [8], “Toxic”; with Mus musculus [9], “Dose-dependent effect”. Besides, the outcome with Mus musculus [4] and in the series with Mus musculus [12] was inactive. Moreover, the Time in the series on Mus musculus [6] stood at 15 min. Moreover, the result in the series with Mus musculus [7] was Active. Moreover, the Ratio is 1.28 in the series with Mus musculus [10] and 1.66 with Mus musculus [14]. The selectivity ratio in series [11] is 1.68. In [13], this compound registered a TD50 of 960 µmol/kg.
Take `CCC1(C)CC(=O)NC1=O` (stereo not given) [ETHOSUXIMIDE]: the ED50 in the series on Mus musculus [1] was 2320 µmol/kg. Also, in the series on Mus musculus [6], the Time was found to be 5 min. Also, the values for the Ratio in the series on Mus musculus [10] and with Mus musculus [14] were 1.34 and 1.71, respectively. For the same compound, in series [13], the TD50 stood at 2320 µmol/kg.
Take `CN1C(=O)OC(C)(C)C1=O` [TRIMETHADIONE]: in the series on Mus musculus [1], the ED50 turned out to be 3720 µmol/kg. The Time in the series on Mus musculus [6] is recorded as 5 min. Besides, the Ratio in the series with Mus musculus [10] turned out to be 2.05; with Mus musculus [14], 2.25. The selectivity ratio in series [11] was found to be 1.07. For the same compound, the TD50 in series [13] is 3980 µmol/kg.
For the compound `Cl.N[C@@H]1CC(=O)N(Cc2ccc3c(c2)OCO3)C1=O`, in the series with Mus musculus [1], the ED50 came to 720 µmol/kg. For the same compound, the Activity result in the series with Mus musculus [15] was “Non-toxic”. For the same compound, in the series on Mus musculus [6], the Time was found to be 15 min. Further, the values for the Ratio in the series with Mus musculus [10] and with Mus musculus [14] were 1.61 and 1.18, respectively. In addition, the selectivity ratio in series [11] was 2.54. The compound also gave a TD50 in series [13] of 1830 µmol/kg.
`CC(=O)N[C@@H]1CC(=O)N(Cc2ccccc2)C1=O`: the ED50 in the series with Mus musculus [1] stood at 1460 µmol/kg. In addition, the Activity entry in the series on Mus musculus [16], in the series on Mus musculus [17], with Mus musculus [18] and with Mus musculus [19] was “Toxic” throughout. Moreover, the Time in the series with Mus musculus [6] was determined as 30 min. Moreover, the Ratio was determined as 1.36 with Mus musculus [10] and 0.85 with Mus musculus [14]. Also, the selectivity ratio in series [11] amounted to 3.25. The TD50 in series [13] stood at 4760 µmol/kg.
With `CC(=O)N[C@H]1CC(=O)N(Cc2ccccc2)C1=O`, in the series on Mus musculus [1], the ED50 stood at 1200 µmol/kg. Moreover, the Activity result in the series on Mus musculus [16], in the series on Mus musculus [17], in the series on Mus musculus [18] and in the series on Mus musculus [19] was “Toxic” each time. Further, the Time with Mus musculus [6] is given as 30 min. Also, the results for the Ratio with Mus musculus [10] and in the series on Mus musculus [14] were 1.06 and 1.11, respectively. Also, in [11], the selectivity ratio came out at 4.41. This compound also showed a TD50 in series [13] of 5280 µmol/kg.
With `O=C1N=C([O-])NC1(c1ccccc1)c1ccccc1.[Na+]` [PHENYTOIN SODIUM], in the series with Mus musculus [1], the ED50 amounted to 22 µmol/kg. For the same compound, in the series with Mus musculus [6], the Time was 45 min. The Ratio with Mus musculus [10] worked out at 1.07; in the series with Mus musculus [14] it was 2.08. For the same compound, the selectivity ratio in [11] was found to be 10. In addition, in [13], the TD50 was determined as 220 µmol/kg.
As to `Cl.N[C@H]1CC(=O)N(c2ccc3c(c2)OCO3)C1=O`, the ED50 in the series with Mus musculus [1] was found to be 5040 µmol/kg. In addition, the outcome in the series with Mus musculus [4] and in the series on Mus musculus [12] was Active. For the same compound, the Time with Mus musculus [6] stood at 45 min. In addition, the result in the series on Mus musculus [7] was inactive. Further, the Ratio in the series with Mus musculus [10] amounted to 1.08; with Mus musculus [14] it was 0.92. The same compound gave a TD50 in series [13] of 5040 µmol/kg.
For the compound `Cl.N[C@H]1CC(=O)N(Cc2ccc3c(c2)OCO3)C1=O`, the ED50 with Mus musculus [1] turned out to be 700 µmol/kg. The Activity entry with Mus musculus [15] is “Non-toxic”. For the same compound, the Time in the series on Mus musculus [6] is 15 min. Also, the results for the Ratio in the series on Mus musculus [10] and with Mus musculus [14] were 1.54 and 1.09, respectively. Also, the selectivity ratio in series [11] is 2.85. In series [13], the TD50 stood at 2000 µmol/kg.
What is called pA2 is the negative logarithm of the molar antagonist concentration that doubles the agonist concentration needed for the same response. `CCN[C@@H]1CCN(c2ccccc2)C1` returned a pA2 in [20] of 3.5.
As for `Cl.N[C@@H]1CC(=O)N(c2ccc3c(c2)OCO3)C1=O`, in the series on Mus musculus [1], the ED50 is 3330 µmol/kg. Besides, the result in the series with Mus musculus [4] and in the series with Mus musculus [12] was Active. Besides, in the series with Mus musculus [6], the Time was found to be 45 min. Also, the outcome in the series on Mus musculus [7] was inactive. The Ratio was found to be 1.03 in the series on Mus musculus [10] and 0.75 in the series with Mus musculus [14]. The compound also displayed a TD50 in series [13] of 3330 µmol/kg.
For `CC1(C)Oc2ccc(N3C(=O)C[C@H](N)C3=O)cc2O1.Cl`, the ED50 in the series on Mus musculus [1] was determined as 840 µmol/kg. Further, the Activity entry with Mus musculus [2], with Mus musculus [3], in the series with Mus musculus [5] and in the series on Mus musculus [8] was “Toxic” in each case. Further, the outcome in the series with Mus musculus [4] and in the series with Mus musculus [12] was inactive. The Time in the series with Mus musculus [6] worked out at 30 min. Moreover, the outcome in the series with Mus musculus [7] was Active. Besides, the Ratio in the series with Mus musculus [10] was determined as 1.36; in the series on Mus musculus [14], 1.34. Further, in [11], the selectivity ratio worked out at 1.45. The compound further had a TD50 in series [13] of 1220 µmol/kg.
